How the values were obtained:
[1] = test system: Mycobacterium tuberculosis; assay: Antimycobacterial activity against Mycobacterium tuberculosis H37Rv by microplate alamar blue assay; format: functional
How it was run: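 M. tuberculosis H37Rv (ATCC 27294) exposed to decreasing compound concentrations in Middlebrook 7H9 medium. Growth read by Microplate Alamar Blue Assay. MIC taken as the lowest concentration that […]. Values are means of three separate experiments. Rifampicin at 1.0 µg/mL served as internal control.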

[2] = Cell proliferation of mouse […] cells at 0.05 ug/mL by MTT assay; format: ADME, cell-based, J774.A1; conditions: J774A.1 cells, read-out: Activity
How it was run: (§1)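 Supernatants removed, cells given supplemented RPMI plus MTT (5 mg/mL) for 4 h at 37 °C, 5% CO2. Reaction stopped with acidic isopropanol (HCl), 10 min at room temperature, OD read at 570 nm. Proliferation and cytotoxicity calculated by formulae.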

J774.A1 [3] = assay: Cytotoxicity against mouse […] cells at 0.05 ug/mL by MTT assay; format: cell-based; how it was run: as §1
[4] = Cell proliferation of mouse […] cells at 0.5 ug/mL by MTT assay; format: ADME, cell-based, J774.A1; conditions: J774A.1 cells, read-out: Activity; how it was run: as §1
J774.A1 [5] = assay: Cytotoxicity against mouse […] cells at 0.5 ug/mL by MTT assay; format: cell-based; how it was run: as §1
[6] = Cell proliferation of mouse […] cells at 0.005 ug/mL by MTT assay; format: ADME, cell-based, J774.A1; conditions: J774A.1 cells, read-out: Activity; how it was run: as §1
J774.A1 [7] = assay: Cytotoxicity against mouse […] cells at 0.005 ug/mL by MTT assay; format: cell-based; how it was run: as §1

SMILES | MIC [1] | viability at 0.05 ug/mL [2] | Activity (J774.A1 [3]) | viability at 0.5 ug/mL [4] | Activity (J774.A1 [5]) | viability at 0.005 ug/mL [6] | Activity (J774.A1 [7])
CCCCCCCCCCCCNCCO | 27 µM | 77.6% | 8.4% | 90.9% | 21.3% | 92.7% | 12.1%
CCCCCCCCCCC(O)CN (stereo unspecified) | 15 µM | 112% | Not Active | 96.4% | 31.1% | 110% | Not Active
CCCCCCCCCCCCCCN(CCO)C[C@H]1O[C@@H]2OC(C)(C)O[C@@H]2[C@H]2OC(C)(C)O[C@H]21 | 12 µM | 135% | Not Active | 118% | Not Active | 113% | Not Active
CCCCCCCCCCCCCCCCN(CCO)C[C@H]1O[C@@H]2OC(C)(C)O[C@@H]2[C@H]2OC(C)(C)O[C@H]21 | 11 µM | – | 16.3% | 149% | 17.4% | 104% | 10.6%
CCCCCCCCCCC(O)CNC[C@H]1O[C@@H]2OC(C)(C)O[C@@H]2[C@H]2OC(C)(C)O[C@H]21 (stereo partly specified) | 28 µM | – | – | – | – | – | –
CCCCCCCCNCCO | 578 µM | – | – | – | – | – | –
CCCCCCCCCCNCCO | 248 µM | – | – | – | – | – | –
CCCCCCCCCCCCCCCCNCCO | 46 µM | – | – | – | – | – | –
CCCCC(CC)CNCCO (stereo unspecified) | > 578 µM | – | – | – | – | – | –
CCCCCCCCCCCCN(CCO)C[C@H]1O[C@@H]2OC(C)(C)O[C@@H]2[C@H]2OC(C)(C)O[C@H]21 | 6 µM | 98.9% | Not Active | 96.6% | Not Active | 98.3% | Not Active
CCCCC(CC)CN(CCO)C[C@H]1O[C@@H]2OC(C)(C)O[C@@H]2[C@H]2OC(C)(C)O[C@H]21 (stereo partly specified) | > 240 µM | – | – | – | – | – | –
CCCCCCCCCCN(CCO)C[C@H]1O[C@@H]2OC(C)(C)O[C@@H]2[C@H]2OC(C)(C)O[C@H]21 | 225 µM | – | – | – | – | – | –
CCCCCCCCN(CCO)C[C@H]1O[C@@H]2OC(C)(C)O[C@@H]2[C@H]2OC(C)(C)O[C@H]21 | 241 µM | – | – | – | – | – | –
CC[C@@H](CO)NCCN[C@@H](CC)CO [ETHAMBUTOL] | 3.25 µg/mL | – | – | – | – | – | –
NNC(=O)c1ccncc1 [ISONIAZID] | 0.2 µg/mL | – | – | – | – | – | –
CCCCCCCCCCCCCCNCCO [MYRALACT] | 51 µM | – | – | – | – | – | –
CO[C@H]1/C=C/O[C@@]2(C)Oc3c(C)c(O)c4c(O)c(c(/C=N/N5CCN(C)CC5)c(O)c4c3C2=O)NC(=O)/C(C)=C\C=C\[C@H](C)[C@H](O)[C@@H](C)[C@@H](O)[C@@H](C)[C@H](OC(C)=O)[C@@H]1C [RIFAMPIN] | 1 µg/mL | – | – | – | – | – | –

— ChEMBL document CHEMBL1140478, “Preparation and antitubercular activities of alkylated amino alcohols and their glycosylated derivatives” (Bioorg Med Chem, 2007)
